# Assay outcomes deposited in PubChem by several laboratories.
# Xi reactivation – activators of X-chromosome reactivation in mouse fibroblasts; XiGFP mouse fibroblasts, % GFP-positive cells imaging, 3 d; cells co-treated with 5-aza-dC sensitizer; scaled so ellipticine positive control = 100%; activation, % at 7.58 µM; 360,000 tested, 0.055% active; AID 743238;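 active means mean normalized replicate activation at least 10% and every replicate at or above 10%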;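 further: 0% = median of on-plate neutral control wells and 100% = ellipticine 6 µM median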
#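 System: XiGFP fibroblasts, SV40-immortalized. Medium: DMEM plus 5-aza-dC sensitizer. Doses: single point. Timing: 3 d treatment, 15 min room-temperature fixation. Control set: ellipticine 6 µM.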
# NTR1 agonist – NTR1 (human) agonism; NTR1-U2OS beta-arrestin-GFP spot imaging, agonist mode; 330,000 tested, 0.17% active; P30989; activation, % at 20 µM; AID 493036;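 active means activation at or above 40% of the spot to cytoplasm intensity ratio, with at least 20 cells analyzed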;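 further: 0% = DMSO without peptide and 100% = 100 nM NTR1 peptide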
# Target sequence (P30989 whole entry, looked up): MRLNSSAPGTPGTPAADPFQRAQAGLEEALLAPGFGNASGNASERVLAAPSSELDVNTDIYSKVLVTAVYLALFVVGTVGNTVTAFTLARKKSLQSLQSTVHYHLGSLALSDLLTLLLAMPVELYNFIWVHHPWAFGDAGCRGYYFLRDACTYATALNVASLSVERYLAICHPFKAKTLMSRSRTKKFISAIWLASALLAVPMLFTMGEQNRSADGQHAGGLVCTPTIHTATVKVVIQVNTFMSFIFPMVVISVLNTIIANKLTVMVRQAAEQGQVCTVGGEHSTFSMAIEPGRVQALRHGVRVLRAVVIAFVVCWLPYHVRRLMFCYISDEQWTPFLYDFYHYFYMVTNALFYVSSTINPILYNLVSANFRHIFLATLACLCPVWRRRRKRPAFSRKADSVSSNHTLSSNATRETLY
# T cell HTS – T cell immune modulators affecting CD8 T cell-vesicle binding | response (vesicle binding), % at 7 µM | 330,000 tested, 0.068% active | 2C CD8+ T cell-vesicle binding, flow cytometry; active compounds read low;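 active means response, share of CD8 T cells binding vesicles, and their 90th percentile fluorescence all below set limits, cut at about 80% in these data, passing the limit was not always enough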;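 further: values below 100% mean blocked vesicle binding to the CD8+ T cells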
#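 Test system: purified 2C TCR transgenic mouse naive CD8+ T cells. Probe or stimulus: QL9-peptide-loaded Drosophila micro-vesicles bearing Ld, ICAM-1 and B7-1. Incubation: binding step 1.5 h, 37 °C, antibody labelling 20 min, ice. Measured by: flow cytometry of vesicle-bound cells.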
# V-ATPase pH – alters yeast V-ATPase proton transport; S. cerevisiae, pHLuorin cytosolic pH fluorescence; response, % at 10 µM; 350,000 tested, 0.37% active; AID 504577; in the data active means response mostly above about 7.3%, no sharp cut-off; inactive means mostly below about 5.4%; further: actives read high
# Arrestin-AP2 inh – inhibitors of human beta-arrestin and AP2 interaction; FITC-arrestin peptide / GST-AP2 beads, flow cytometry; AP2 beta2 appendage carries R879A mutation; inhibition, % at 10 µM; 340,000 tested, 0.31% active; AID 504490;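 active means inhibition above a set limit, near 3 SD of compounds lacking own fluorescence, cut at about 54% in these data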;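 further: plate controls were DMSO wells for no effect and 5 µM unlabelled arrestin peptide for full effect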
#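 System: GST-tagged AP2 beta2-adaptin appendage (R879A) on 4 µm glutathione beads / Reagent: FITC-arrestin peptide, 50 nM / Detection: HyperCyt-sampled flow cytometry, FL1 channel, ex 488/em 535 nm / Timing: 12 min plus 1 h, RT / Buffer or medium: PBS plus Tween 20 (0.05%) and BSA (0.1%)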
# MIN6 prolif – induces beta-cell replication in MIN6 cells. 330,000 tested, 0.29% active. proliferation, % at 10 µM. MIN6 cells proliferation, ATPlite luminescence, 48 h; cells starved in 0.2% serum; 100% = growth in 10% serum. AID 2380;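 active means compounds whose signal lies at least 3.5 SD above the mean of all wells on their plate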;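 further: 0% = DMSO-treated cells in low-serum medium and 100% = 10% serum control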
# An asterisk follows results filed as active; i = inactive; · = no result given. Hits are enriched below; roughly 0.89% of the tested compounds scored in any of these assays.
SMILES,Xi reactivation,NTR1 agonist,T cell HTS,V-ATPase pH,Arrestin-AP2 inh,MIN6 prolif
CC(C)(C)C(=O)OCc1nc(-c2ccc(C(F)(F)F)cc2)cs1,0,0,309,21*,-4,-2
NC(=O)c1ccc(N=Cc2ccc([N+](=O)[O-])s2)cc1,0,·,350,113*,-1,·
FC(F)(F)c1cc(CCN2CCNC[C@H]2Cc2cccc3ccccc23)cc(C(F)(F)F)c1,0,51*,822,2,4,-8
Cc1ccc(NC(=O)NC(=O)CSc2nnc(-c3ccc(Cl)cc3Cl)n2N)c(C)c1,0,2,206,14*,7,0
C(=C\c1ccncc1)/c1ccccc1,0,3,207,18*,-2,-2
COc1ccc(C(=O)Nc2ccc3c(c2)C(=O)N(C)C[C@H](OC)[C@@H](C)CN(C)[C@@H](C)CO3)cc1,0,·,·,·,·,·
CC(=O)[C@@]1(O)Cc2c(O)c3c(c(O)c2[C@H](O[C@H]2C[C@H](N)[C@H](O)[C@H](C)O2)C1)C(=O)c1ccccc1C3=O,109*,·,·,·,·,·
COc1ccc(NC(=O)N(C)C[C@@H]2Oc3ccc(NS(=O)(=O)c4ccc(F)cc4)cc3C(=O)N([C@@H](C)CO)C[C@@H]2C)cc1,0,·,·,·,·,·
Cc1cc(C)c(OC2(c3ccccc3)OC(=O)c3ccccc32)c(C)c1 (centres undefined),·,3,308,19*,4,-6
C[C@@H]1CN([C@H](C)CO)C(=O)c2ccccc2-c2ccccc2CO[C@@H]1CN(C)Cc1ccc(-c2ccccc2)cc1,0,·,·,·,·,·
C[C@@H]1CN([C@H](C)CO)C(=O)c2cc(NC(=O)CCC(F)(F)F)ccc2O[C@@H](C)CCCCO[C@H]1CN(C)C(=O)CCC(F)(F)F,0,·,·,·,·,·
COc1cccc(S(=O)(=O)N2CC3(CN[C@@H](CO)c4[nH]c5cc(OC)ccc5c43)C2)c1,0,·,·,·,·,·
O=C(NC1CCCCC1)N(CCN1CCCC1)Cc1cc2cc3c(cc2[nH]c1=O)OCCO3,·,0,191,-1,-4,-5
O=C1CC(N2CCN(c3ccc(F)cc3)CC2)C(=O)N1Cc1ccc(N2CCCC2=O)cc1 (centres undefined),·,·,·,-6,1,·
CC(=O)Nc1ccc(C2=NNC(=Nc3cccc(S(=O)(=O)N(C)C)c3)SC2)cc1,·,-1,131,7.9*,-3,-6
COc1ccc(NS(=O)(=O)c2ccc3c(c2)CCC(=O)N3)c(OC)c1,·,2,965,19*,-9,-2
Fc1ccc(C2Nc3cccc4cccc(c34)N2)cc1,0,0,316,2,31,-6
CCC(=O)N1CCN(c2ccc(NC(=O)c3cc4ccccc4o3)cc2Cl)CC1,·,37,140,-6,17,1
COc1ccc(-c2ccc3n(c2=O)C[C@H]2N[C@@H]3[C@@H](C(=O)N3CCCCC3)[C@@H]2CO)cc1,0,·,·,·,·,·
O=C(/C=C/c1ccc(Cl)c([N+](=O)[O-])c1)Nc1ccc(NC(=O)c2ccco2)cc1,0,·,·,-17,8,·
O=C1C(SCCO)=C(SCCO)C(=O)c2ccccc21,88*,-1,617,-1,26,-8
O=C1c2ccccc2C(=O)C1Cc1cccc2ccccc12,·,1,354,289*,-287,-1
COc1ccc(-c2nnc3ccc(SCC(=O)N4CCCC4)nn23)cc1,0,4,217,6,19,-2
COc1ccc(OCC(=O)NNc2c3ccccc3nc3ccccc23)cc1,·,58*,589,2,24,-3
Cc1ccc(S(=O)(=O)N2CCOCC2)cc1NC(=O)CNc1ccccc1N1CCCC1=O,0,-2,·,22*,17,1
SMILES,Xi reactivation,NTR1 agonist,T cell HTS,V-ATPase pH,Arrestin-AP2 inh,MIN6 prolif
Cc1ccc(-c2ccc3c(c2)O[C@@H](CN(C)C(=O)CN(C)C)[C@H](C)CN([C@@H](C)CO)S3(=O)=O)cc1,-1,·,·,·,·,·
CCC(=O)N1CC2(C1)CN(Cc1cc(F)ccc1F)[C@H](CO)c1c2c2ccc(OC)cc2n1C,0,·,·,·,·,·
COc1ccc2c3c([nH]c2c1)[C@H](CO)N(Cc1nccs1)CC31CN(C(=O)C2CC2)C1,0,·,·,·,·,·
CCOc1ccc(S(=O)(=O)N2CCOCC2)cc1NC(=O)CSCC(=O)Nc1cccc(C)c1,0,1,0.0*,-3,8,-1
Cc1ccccc1Nc1nnc(SCC(=O)N(C)C2CCS(=O)(=O)C2)s1 (centres undefined),0,0,298,16*,11,0
COc1ccc(/C=C\c2onc(C)c2S(=O)(=O)N2CCC(C(=O)NCc3ccco3)CC2)cc1,11*,1,105,0,-5,-1
O=S(=O)(N(Cc1ccccc1)[C@H](CO)Cc1ccccc1)N(Cc1ccccc1)[C@H](CO)Cc1ccccc1,0,0,603,3,0,2
Cc1nnc(SCCn2c(N3CCN(C)CC3)nc3c2c(=O)[nH]c(=O)n3C)s1,·,0,402,0,-5,-1
Cc1nnc(SCC(=O)Nc2ccc(N3CCOCC3)cc2)n1Cc1ccccc1,0,4,965,23*,-2,1
NC(=O)CC1C(=O)N(c2ccc(Cl)cc2)C(=S)N1NC(=O)c1cccc(F)c1 (centres undefined),0,0,84,-1,-2,1
Cc1nc(N2CCOCC2)nc(N2CCC(C)CC2)c1[N+](=O)[O-],0,3,i,1,12,0
C[C@@H]1CN([C@@H](C)CO)C(=O)c2cc(NC(=O)NC3CCCCC3)ccc2O[C@H]1CN(C)C(=O)Nc1ccccc1,2,·,·,·,·,·
COC(=O)c1ccc(/C=C/c2ccc3cccc(OC(C)=O)c3n2)cc1,0,12,515,27*,-3,-6
C[C@H](O)C#Cc1cnc2c(c1)C(=O)N([C@H](C)CO)C[C@@H](C)[C@@H](CN(C)Cc1cccc(F)c1)O2,0,·,·,·,·,·
CC(C)Cn1c(N)c(C(=O)COC(=O)c2c(F)cccc2F)c(=O)n(C)c1=O,0,2,228,-3,-22,0
O=C(/C=C/c1cccc([N+](=O)[O-])c1)c1ccc([N+](=O)[O-])o1,4,·,321,177*,3,·
